Experimental data published in ChEMBL document CHEMBL2396602, “Discovery of N-(4'-(indol-2-yl)phenyl)sulfonamides as novel inhibitors of HCV replication” (Bioorg Med Chem Lett, 2013).
Activity calls are given as the source filed them. No cut-off for these calls is given here.

Assays:
[1] = Cytotoxicity against human HuH7 cells after 2 days by MTS assay; format: cell-based, Huh-7
How it was run: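 MTS cell proliferation assay run in parallel with the luciferase replicon assay in the same genotype 1b replicon-bearing Huh7 cells (5000 cells/well, 0.5% DMSO final, 37 °C); CC50 derived.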

[2] = test system: Hepatitis C virus; test: Antiviral activity against Hepatitis C virus genotype 1b infected in human HuH7 cells assessed as inhibition of viral replication after 2 days by luciferase reporter gene assay; format: functional, organism-based, Hepacivirus hominis; conditions: Huh-7, 48 h
How it was run: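 Huh7 cells carrying a genotype 1b bicistronic HCV replicon plated at 5000 cells/well, kept subconfluent; compound added at 0.5% DMSO final, incubated at 37 °C; luciferase read after 2 days; EC50 from dose response.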

[3] = Selectivity index, ratio of CC50 for human HuH7 cells to EC50 for Hepatitis C virus subtype 1b; format: toxicity, cell-based, Huh-7; conditions: read-out: Ratio CC50/EC50
How it was run: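 Ratio of CC50 from the MTS assay to EC50 from the luciferase assay, both in genotype 1b bicistronic replicon Huh7 cells run in parallel.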

[4] = test system: Hepacivirus hominis; test: Inhibition of HCV protease up to 10 uM
[5] = test system: Rattus norvegicus; test: Oral bioavailability in Sprague-Dawley rat at 3 mg/kg; format: ADME, organism-based; conditions: in vivo
How it was run: (§1)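 Female Sprague–Dawley rats dosed with compound in PEG-300 solution, 3 mg/kg orally or 1 mg/kg intravenously; pharmacokinetic parameters derived from plasma exposure after each route.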

[6] = Cmax in Sprague-Dawley rat at 3 mg/kg, po; format: ADME, organism-based; parameters: dose 3 mg/kg, route oral; conditions: in vivo; how it was run: as §1
[7] = test system: Rattus norvegicus; test: AUC (0 to infinity) in Sprague-Dawley rat at 3 mg/kg, po; format: ADME, organism-based, Plasma; parameters: dose 3 mg/kg, route oral, time infinity; conditions: in vivo; how it was run: as §1
[8] = Volume of distribution at steady state in Sprague-Dawley rat at 1 mg/kg, iv; format: ADME, organism-based; parameters: dose 1 mg/kg, route intravenous; conditions: in vivo, read-out: Vdss; how it was run: as §1
[9] = Half life in Sprague-Dawley rat at 1 mg/kg, iv; format: ADME, organism-based; parameters: dose 1 mg/kg, route intravenous; conditions: in vivo; how it was run: as §1
[10] = Intrinsic clearance in human liver microsomes at 1 uM by LC/MS analysis; format: ADME, Microsome; conditions: read-out: CLH
How it was run: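 Compound at 1 µM incubated with human liver microsomes (0.5 mg/mL protein) for 0, 10, 20, 30 and 60 min with 1 mM EDTA, 3 mM MgCl2, 1.3 mM NADP, 3.3 mM D-glucose-6-phosphate and 1 unit/mL glucose-6-phosphate dehydrogenase.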

[11] = test system: Hepatitis C virus; test: Antiviral activity against Hepatitis C virus genotype 1b infected in human HuH7 cells assessed as reduction in HCV RNA after 3 days by RT-PCR analysis; format: functional, organism-based, Hepacivirus hominis; conditions: Huh-7, 72 h
How it was run: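 Huh7 cells with a genotype 1b monocistronic replicon seeded at 5000 cells/well; compound at 0.5% DMSO final, 37 °C; cells harvested 3 days after dosing; replicon RNA measured by real-time RT-PCR, normalised to GAPDH RNA.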

Structure (SMILES)	EC50 [2]	CC50 at 48 h [1]	further results
CCn1c(-c2ccc(NS(=O)(=O)CC)cc2)c(C#N)c2cc(Cl)ccc21	7.5 µM	40 µM	
CCn1c(-c2ccc(NC(C)=O)cc2)c(C#N)c2ccc(OC)cc21	1.3 µM	89 µM	
CCn1c(-c2ccc(NS(=O)(=O)C(C)C)cc2)c(C#N)c2ccc(OC)cc21	0.65 µM	70 µM	
CCn1c(-c2ccc(NS(=O)(=O)CC)cc2)c(C#N)c2ccc(OCCF)cc21	0.59 µM	39 µM	selectivity ratio [3]: 66
CCn1c(-c2ccc(NS(=O)(=O)C(C)C)cc2)c(C#N)c2cc(OC)ccc21	7.4 µM	36 µM	
CCOc1ccc(-c2c(C#N)c3ccc(OC)cc3n2CC)cc1	3 µM	> 100 µM	
COc1ccc(-n2cc([N+](=O)[O-])c3ccc(OC)cc32)cc1	50 µM		
CCn1c(-c2ccc(NS(=O)(=O)CC)cc2)c(C#N)c2c(Cl)cccc21	3.5 µM	55 µM	
CCn1c(-c2ccc(NS(=O)(=O)CC)cc2)c(C#N)c2ccc(COC)cc21	5 µM	> 100 µM	
CCn1c(-c2ccc(NS(=O)(=O)CC)cc2)c(C#N)c2ccc(O)cc21	2 µM	55 µM	
CCn1c(-c2ccc(NS(=O)(=O)CC)cc2)c(C#N)c2cc(OC)c(OC)cc21	4 µM	> 100 µM	
CCn1c(-c2ccc(NC(=O)c3ccccc3)cc2)c(C#N)c2ccc(OC)cc21	> 100 µM	> 100 µM	
CCn1c(-c2ccc(N3CCCS3(=O)=O)cc2)c(C#N)c2ccc(OC)cc21	2 µM	> 50 µM	
CCn1c(-c2ccc(NS(=O)(=O)CC)cc2)c(C#N)c2cc(F)ccc21	0.59 µM	39 µM	
CCn1c(-c2ccc(NS(=O)(=O)CC)cc2)c(C#N)c2ccc(CO)cc21	3.5 µM	60 µM	
CCn1c(-c2ccc(NS(=O)(=O)CC)cc2)c(C#N)c2ccc(C(=O)O)cc21	> 11 µM	> 100 µM	
CCn1c(-c2ccc(N3CCNS3(=O)=O)cc2)c(C#N)c2ccc(OC)cc21	0.9 µM	30 µM	
CCn1c(-c2ccc(NS(=O)(=O)CC)cc2)c(C#N)c2ccc(CN3CCOCC3)cc21	3 µM	35 µM	
CCOC(=O)Nc1ccc(-c2c(C#N)c3ccc(OC)cc3n2CC)cc1	1.3 µM	41 µM	
CCn1c(-c2ccc(S(C)(=O)=O)cc2)c(C#N)c2ccc(OC)cc21	2.6 µM	42 µM	
CCn1c(-c2ccc(C(N)=O)cc2)c(C#N)c2ccc(OC)cc21	7.8 µM	> 100 µM	
CCn1c(-c2ccc(N)cc2)c(C#N)c2ccc(OC)cc21	7.7 µM	100 µM	
CCn1c(-c2ccc(OC)cc2)c(C#N)c2ccc(OC)cc21	4.1 µM	> 100 µM	
CCn1c(-c2ccc(NS(=O)(=O)CC)cc2)c(C#N)c2ccccc21	9 µM	40 µM	
CCn1c(-c2ccc(NS(=O)(=O)CC)cc2)c(C#N)c2ccc(C(N)=O)cc21	9 µM	55 µM	
CCn1c(-c2ccc(OC)cc2)c([N+](=O)[O-])c2ccc(OC)cc21	> 51 µM		
CCn1c(-c2ccc([S+](C)[O-])cc2)c(C#N)c2ccc(OC)cc21 (configuration not stated)	4 µM	52 µM	
CCOc1ccc2c(C#N)c(-c3ccc(NS(=O)(=O)CC)cc3)n(CC)c2c1	0.53 µM	42 µM	
CCn1c(-c2ccc(O)cc2)c(C#N)c2ccc(OC)cc21	6.1 µM	50 µM	
CC(C)S(=O)(=O)Nc1ccc(-c2c(C#N)c3ccc(OC(F)F)cc3n2CC2CC2)cc1		22 µM	

Continued by falling EC50 [2], values first:

EC50 [2]	Structure (SMILES)	CC50 at 48 h [1]	further results
0.47 µM	CCn1c(-c2ccc(NS(=O)(=O)CC)cc2)c(C#N)c2ccc(OC)cc21	62 µM	selectivity ratio [3]: > 130
0.36 µM	CCn1c(-c2ccc(NS(=O)(=O)CC)cc2)c(C#N)c2ccc(C(F)(F)F)cc21	18 µM	selectivity ratio [3]: 50
0.3 µM	CCS(=O)(=O)Nc1ccc(-c2c(C#N)c3ccc(OC(F)F)cc3n2CC2CC2)cc1	13 µM	
0.29 µM	CCn1c(-c2ccc(NS(=O)(=O)CC)cc2)c(C#N)c2ccc(OC(F)F)cc21	20 µM	selectivity ratio [3]: 69
0.25 µM	CCCn1c(-c2ccc(NS(=O)(=O)C3CC3)cc2)c(C#N)c2ccc(OC(F)F)cc21	> 100 µM	
0.22 µM	CCCS(=O)(=O)Nc1ccc(-c2c(C#N)c3ccc(OC(F)F)cc3n2CC)cc1	26 µM	
0.2 µM	CCS(=O)(=O)Nc1ccc(-c2c(C#N)c3ccc(OC(F)F)cc3n2C(C)C)cc1	12 µM	
0.19 µM	N#Cc1c(-c2ccc(NS(=O)(=O)C3CC3)cc2)n(C2CCC2)c2cc(OC(F)F)ccc12	20 µM	
0.17 µM	N#Cc1c(-c2ccc(NS(=O)(=O)C3CC3)cc2)n(CC2CC2)c2cc(OC(F)F)ccc12	25 µM	inhibition [4]: inactive; F [5]: 58%; Cmax [6]: 770 ng/mL; AUC [7]: 6.8 µM·h; Vd [8]: 2.2 L/kg; half-life [9]: 6.3 h; CLint scaled at 1 µM [10]: < 1 mL/min/kg; EC50 [11]: 0.18 µM; selectivity ratio [3]: 147
0.17 µM	CCn1c(-c2ccc(NS(=O)(=O)CC)cc2)c(C#N)c2ccc(OC(F)(F)F)cc21	24 µM	selectivity ratio [3]: 141
0.12 µM	CCn1c(-c2ccc(NS(=O)(=O)C(C)C)cc2)c(C#N)c2ccc(OC(F)F)cc21	19 µM	
0.1 µM	CCn1c(-c2ccc(NS(=O)(=O)C3CC3)cc2)c(C#N)c2ccc(OC(F)F)cc21	23 µM	
0.075 µM	CC(C)n1c(-c2ccc(NS(=O)(=O)C3CC3)cc2)c(C#N)c2ccc(OC(F)F)cc21	13 µM	
